Bridge positions count the residues as written; N and C are the ends. Square brackets hold non-standard residues; d marks the D form. Ends that are not written are not given here. Peptide text beside a SMILES is read from it.

Series [1] deals with human PD-1/PD-L1 interaction (Homo sapiens, UniProt Q9NZQ7). As to the kind of experiment: Protein-based PD-1/PD-L1 blocking assay. In kind it is binding. As to conditions: human PD-L1/PD-1 protein interaction.
The test system of another series is CT26 tumor. As to the kind of experiment: Anti-tumor activity and survival study in CT26 syngeneic Balb/c mouse model. In kind it is in vivo. The method in brief:
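CT26 cells (~1×10^6) implanted s.c. in the right flank of male and female Balb/c mice. At 200-250 mm3, mice were split into five groups of 4 female + 4 male. Test compound or anti-mouse PD-L1 antibody 0.5 mg/kg i.p. daily, day 10–18; saline i.p. control. Caliper volume = 1/2 × length × width2. RTV = day 18/day 10 volume; TGI on day 18; survival curves.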

The next series deals with trypsin. As to conditions: cited from earlier work.
For another series, the system named is PD-1/PD-L1 complex. The following applies: cited from earlier work.

Chain of human PD-1/PD-L1 interaction (Q9NZQ7 19-238 limits assumed): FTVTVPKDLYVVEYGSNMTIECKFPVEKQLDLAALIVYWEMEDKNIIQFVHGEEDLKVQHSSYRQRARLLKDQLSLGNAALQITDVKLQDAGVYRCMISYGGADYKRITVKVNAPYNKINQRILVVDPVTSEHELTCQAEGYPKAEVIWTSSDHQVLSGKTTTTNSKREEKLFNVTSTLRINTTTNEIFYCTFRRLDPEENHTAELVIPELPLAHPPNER

In the case of `CC(=O)N[C@H]1CSSC[C@@H](C(=O)N[C@@H](Cc2c[nH]c3ccccc23)C(=O)N[C@@H](CC(N)=O)C(=O)N[C@@H](CC(C)C)C(=O)N[C@@H](CC(N)=O)C(=O)N[C@H](C(N)=O)[C@@H](C)O)NC(=O)[C@H](Cc2ccc(O)cc2)NC(=O)[C@H](Cc2ccc(O)cc2)NC(=O)[C@H](CO)NC(=O)[C@H](CCCNC(=N)N)NC(=O)[C@H](Cc2c[nH]cn2)NC1=O` [C12] (Ac-CHRSYYCWNLNT-NH2; disulfide 1-7; N-terminus and C-terminus assumed), the “increase in the blocking efficiency (normalized against the parent peptide CLP-2)” value in series [1] (peptide at 5 μM) is roughly 2 fold. For the same compound, the “survival of the mice compared with the saline group” value in the series on CT26 tumor (0.5 mg/kg intraperitoneally daily) is reported as “significant improvement in survival”. The “anti-tumor activity (tumor growth) compared with the saline group” value in the series with CT26 tumor (0.5 mg/kg intraperitoneally daily from day 10 to day 18, CT26 Balb/c mice) was “significant anti-tumor activity”. In the case of “d(CNLNWTYYSRHC) ([dC][dN][dL][dN][dW][dT][dY][dY][dS][dR][dH][dC]; cysteine pairing not given here; also: retro-inverso) [retro-inverso sequence of the C7 peptide]”, the “blocking efficiency / blocking activity (in words)” value in series [1] (screening at 5 μM normalized against CLP-2) is recorded as “loss of the blocking efficiency”. Consider IDR-1018, for which the “time to degradation in trypsin” value with trypsin was “less than 30 min”.

Regarding `C[C@@H](O)[C@H](NC(=O)N[C@@H](CC(N)=O)c1nc([C@@H](N)CO)no1)C(=O)O` [CA-170], in the series on PD-1/PD-L1 complex, the “blocking of the formation of the PD-1/PD-L1 complex” value is “could not block the formation of the PD-1/PD-L1 complex”.

(Values after article PMC10671706 (Journal of medicinal chemistry, 2022).)
